Reference: ChEMBL document CHEMBL3997798, “Novel Selective Estrogen Receptor Downregulators (SERDs) Developed against Treatment-Resistant Breast Cancer” (J Med Chem, 2017)

What was measured:
Plasma = assay: Drug uptake in mouse plasma at 100 mg/kg, po via gavage at 0.5 to 4 hrs post dose by LC-MS/MS analysis; type: ADME, organism-based; details: in vivo
In short: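 Plasma concentrations in mice were measured at 0.5 and 4 h after a 100 mg/kg oral dose given as a 0.5% CMC suspension.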

[1] = Oral bioavailability in rat; type: ADME, organism-based; details: in vivo

Structure (SMILES) | Drug uptake (Plasma) | bioavailability [1] [%]
Cc1ccc(C(=O)c2sc3cc(O)ccc3c2Oc2ccc(/C=C/C(=O)O)cc2)c(C)c1 | Active | –
Cc1cc(Cl)cc(C)c1C(=O)c1sc2cc(O)ccc2c1Oc1ccc(/C=C/C(=O)O)cc1 | Active | –
Oc1ccc2c(c1)CC[C@H](c1ccccc1)[C@@H]2c1ccc(OCCN2CCCC2)cc1 [LASOFOXIFENE] | – | > 60
Cc1cc(F)cc(C)c1C(=O)c1sc2cc(O)ccc2c1Oc1ccc(/C=C/C(=O)O)cc1 [RINTODESTRANT] | Active | –
